B1: Osa-1-4 twister ribozyme (parent)
chain: CCGCCUAACACUGCCAAUGCCGGUCCCAAGCCCGGAUAAAAGUGGAGGGGGCGG

Variants of: B1
Test: self-cleavage, relative activity (ratio to wild type); higher = more cleavage; co-transcriptional
Summary of the method: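 A DNA template was synthesised for a 54-nucleotide twister ribozyme from Oryza sativa, with 97 % wild-type base and 1 % of each other base at each of the 48 positions downstream of the cleavage site. The ribozyme cleaved itself co-transcriptionally during 2 h of in vitro transcription at 37 °C. Reverse transcription with a template-switching oligonucleotide, PCR amplification and deep sequencing followed, and cleavage status came from reads with or without upstream sequence. Relative activity is the fraction cleaved normalised to wild type.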

Variant | self-cleavage
C21G G48U | 0.02
C21G G49A | 0.05
C21G G49C | 0.03
C21G G49U | 0.02
C21G G50A | 0.09
C21G G50C | 0.06
C21G G50U | 0.1
C21G G51A | 0.07
C21G G51C | 0.02
C21G G51U | 0.06
C21G G53A | 0.08
C21G G53C | 0.02
C21G G53U | 0.04
C21G G54A | 0.07
C21G G54C | 0.07
C21G G54U | 0.11
C21G U12A | 0.08
C21G U12C | 0.04
C21G U12G | 0.06
C21G U18A | 0.1
C21G U18C | 0.08
C21G U18G | 0.11
C21G U24A | 0.06
C21G U24C | 0.04

Variant | self-cleavage
C21G U24G | 0.03
C21G U37A | 0.13
C21G U37C | 0.08
C21G U37G | 0.14
C21G U43A | 0.09
C21G U43C | 0.05
C21G U43G | 0.08
C21U | 1.03
C21U C9A | 0.55
C21U C9G | 0.74
C21U C9U | 0.92
C21U C25A | 0.11
C21U C25G | 0.14
C21U C25U | 0.88
C21U C26A | 0.06
C21U C26G | 0.12
C21U C26U | 0.88
C21U C27A | 0.15
C21U C27G | 0.09
C21U C27U | 0.14
C21U C31A | 0.06
C21U C31G | 0.14
C21U C31U | 0.97
C21U C32A | 0.09

Variant | self-cleavage
C21U C32G | 0.11
C21U C32U | 0.13
C21U C33A | 0.08
C21U C33G | 0.07
C21U C33U | 0.47
C21U C52A | 0.97
C21U C52G | 1.02
C21U C52U | 1.02
C21U G13A | 0.11
C21U G13C | 0.03
C21U G13U | 0.04
C21U G19A | 0.66
C21U G19C | 0.04
C21U G19U | 0.21
C21U G22A | 0.26
C21U G22C | 0.17
C21U G22U | 0.1
C21U G23A | 0.1
C21U G23C | 0.06
C21U G23U | 0.06
C21U G30A | 0.04
C21U G30C | 0.06
C21U G30U | 0.04
C21U G34A | 1.05

Variant | self-cleavage
C21U G34C | 0.96
C21U G34U | 1.05
C21U G35A | 0.98
C21U G35C | 0.1
C21U G35U | 0.57
C21U G42A | 0.51
C21U G42C | 0.18
C21U G42U | 0.09
C21U G44A | 0.97
C21U G44C | 0.99
C21U G44U | 0.95
C21U G45A | 0.22
C21U G45C | 0.07
C21U G45U | 0.11
C21U G47A | 0.19
C21U G47C | 0.12
C21U G47U | 0.23
C21U G48A | 0.1
C21U G48C | 0.11
C21U G48U | 0.1
C21U G49A | 0.14
C21U G49C | 0.08
C21U G49U | 0.14
C21U G50A | 0.97

Variant | self-cleavage
C21U G50C | 0.94
C21U G50U | 1.03
C21U G51A | 0.9
C21U G51C | 0.09
C21U G51U | 0.67
C21U G53A | 0.64
C21U G53C | 0.1
C21U G53U | 0.32
C21U G54A | 0.96
C21U G54C | 0.89
C21U G54U | 0.93
C21U U12A | 0.73
C21U U12C | 0.33
C21U U12G | 0.26
C21U U18A | 1
C21U U18C | 1.03
C21U U18G | 0.78
C21U U24A | 0.29
C21U U24C | 0.26
C21U U24G | 0.09
C21U U37A | 1.07
C21U U37C | 1.05
C21U U37G | 1.04
C21U U43A | 0.89

Variant | self-cleavage
C21U U43C | 0.32
C21U U43G | 0.47
G22A | 1.05
G22A G23A | 0.12
G22A G23C | 0.05
G22A G23U | 0.08
G22A G30A | 0.05
G22A G30C | 0.05
G22A G30U | 0.05
G22A G34A | 0.14
G22A G34C | 0.11
G22A G34U | 0.21
G22A G35A | 0.34
G22A G35C | 0.11
G22A G35U | 0.32
G22A G42A | 0.17
G22A G42C | 0.1
G22A G42U | 0.05
G22A G44A | 0.94
G22A G44C | 0.92
G22A G44U | 0.84
G22A G45A | 0.15
G22A G45C | 0.06
G22A G45U | 0.08

Variant | self-cleavage
G22A G47A | 0.13
G22A G47C | 0.08
G22A G47U | 0.12
G22A G48A | 0.08
G22A G48C | 0.09
G22A G48U | 0.08
G22A G49A | 0.12
G22A G49C | 0.08
G22A G49U | 0.09
G22A G50A | 1
G22A G50C | 0.68
G22A G50U | 0.94
G22A G51A | 0.2
G22A G51C | 0.14
G22A G51U | 0.67
G22A G53A | 0.51
G22A G53C | 0.09
G22A G53U | 0.14
G22A G54A | 0.77
G22A G54C | 0.82
G22A G54U | 0.84
G22A U12A | 0.35
G22A U12C | 0.21
G22A U12G | 0.08

Variant | self-cleavage
G22A U18A | 1.02
G22A U18C | 0.98
G22A U18G | 0.94
G22A U24A | 0.36
G22A U24C | 0.16
G22A U24G | 0.13
G22A U37A | 1.06
G22A U37C | 1.01
G22A U37G | 1
G22A U43A | 0.3
G22A U43C | 0.18
G22A U43G | 0.1
G22C | 0.19
G22C G23A | 0.06
G22C G23C | 0.02
G22C G23U | 0.03
G22C G30A | 0.03
G22C G30C | 0.02
G22C G30U | 0.02
G22C G34A | 0.05
G22C G34C | 0.05
G22C G34U | 0.05
G22C G35A | 0.03
G22C G35C | 0.03

Variant | self-cleavage
G22C G35U | 0.04
G22C G42A | 0.03
G22C G42C | 0.04
G22C G42U | 0.02
G22C G44A | 0.07
G22C G44C | 0.06
G22C G44U | 0.07
G22C G45A | 0.03
G22C G45C | 0.02
G22C G45U | 0.03
G22C G47A | 0.03
G22C G47C | 0.02
G22C G47U | 0.04
G22C G48A | 0.02
G22C G48C | 0.02
G22C G48U | 0.02
G22C G49A | 0.03
G22C G49C | 0.03
G22C G49U | 0.03
G22C G50A | 0.34
G22C G50C | 0.05
G22C G50U | 0.11
G22C G51A | 0.04
G22C G51C | 0.03

Variant | self-cleavage
G22C G51U | 0.04
G22C G53A | 0.06
G22C G53C | 0.03
G22C G53U | 0.04
G22C G54A | 0.08
G22C G54C | 0.15
G22C G54U | 0.16
G22C U12A | 0.05
G22C U12C | 0.07
G22C U12G | 0.03
G22C U18A | 0.14
G22C U18C | 0.1
G22C U18G | 0.17
G22C U24A | 0.04
G22C U24C | 0.03
G22C U24G | 0.03
G22C U37A | 0.14
G22C U37C | 0.14
G22C U37G | 0.17
G22C U43A | 0.04
G22C U43C | 0.03
G22C U43G | 0.04
G22U | 0.93
G22U G23A | 0.08

Variant | self-cleavage
G22U G23C | 0.04
G22U G23U | 0.07
G22U G30A | 0.03
G22U G30C | 0.04
G22U G30U | 0.03
G22U G34A | 0.19
G22U G34C | 0.4
G22U G34U | 0.79
G22U G35A | 0.36
G22U G35C | 0.11
G22U G35U | 0.41
G22U G42A | 0.08
G22U G42C | 0.07
G22U G42U | 0.05
G22U G44A | 0.72
G22U G44C | 0.81
G22U G44U | 0.47
G22U G45A | 0.11
G22U G45C | 0.04
G22U G45U | 0.06
G22U G47A | 0.07
G22U G47C | 0.05
G22U G47U | 0.07
G22U G48A | 0.04

Variant | self-cleavage
G22U G48C | 0.06
G22U G48U | 0.05
G22U G49A | 0.07
G22U G49C | 0.05
G22U G49U | 0.05
G22U G50A | 0.91
G22U G50C | 0.3
G22U G50U | 0.75
G22U G51A | 0.1
G22U G51C | 0.08
G22U G51U | 0.38
G22U G53A | 0.1
G22U G53C | 0.05
G22U G53U | 0.12
G22U G54A | 0.58
G22U G54C | 0.64
G22U G54U | 0.6
G22U U12A | 0.13
G22U U12C | 0.1
G22U U12G | 0.05
G22U U18A | 0.84
G22U U18C | 0.68
G22U U18G | 0.82
G22U U24A | 0.13

Variant | self-cleavage
G22U U24C | 0.06
G22U U24G | 0.07
G22U U37A | 0.93
G22U U37C | 0.55
G22U U37G | 0.92
G22U U43A | 0.12
G22U U43C | 0.1
G22U U43G | 0.08
G23A | 0.8
G23A G30A | 0.04
G23A G30C | 0.04
G23A G30U | 0.04
G23A G34A | 0.11
G23A G34C | 0.07
G23A G34U | 0.07
G23A G35A | 0.14
G23A G35C | 0.08
G23A G35U | 0.13
G23A G42A | 0.08
G23A G42C | 0.07
G23A G42U | 0.05
G23A G44A | 0.15
G23A G44C | 0.27
G23A G44U | 0.18

Variant | self-cleavage
G23A G45A | 0.05
G23A G45C | 0.05
G23A G45U | 0.06
G23A G47A | 0.07
G23A G47C | 0.06
G23A G47U | 0.06
G23A G48A | 0.05
G23A G48C | 0.06
G23A G48U | 0.05
G23A G49A | 0.06
G23A G49C | 0.05
G23A G49U | 0.06
G23A G50A | 0.23
G23A G50C | 0.14
G23A G50U | 0.3
G23A G51A | 0.09
G23A G51C | 0.07
G23A G51U | 0.08
G23A G53A | 0.15
G23A G53C | 0.06
G23A G53U | 0.11
G23A G54A | 0.2
